From PubChem BioAssay
T cruzi growth-1 – T. cruzi intracellular proliferation inhibitors, primary screen, cell-based, beta-gal Tulahuen parasites, NIH3T3 host, luminescence; T. cruzi beta-gal in NIH3T3, GalScreen luminescence, 90 h; AID 624255, 2012; 77,000 compounds, 5.9% hits; inhibition, % at 8.34 µM;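 active means mean inhibition above about 93%, with at least 55% of replicates each passing it, limit read from the data, passing the limit was not always enough; inconclusive means only one of those two conditions holds; inactive means neither condition holds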
Pf Dd2 inh – P. falciparum Dd2 growth inhibitors, primary screen, SYBR Green fluorescence, single dose replicates; 94,000 compounds, 2.3% hits; 72 h; active compounds read low; activity change, % at 10 µM; in the data active means activity change below about -80%; inconclusive means no clear call, values can overlap the other calls
KDM4C inh – inhibitors of GASC-1 (KDM4C) histone demethylase, primary screen, biochemical, single concentration HTS; 96,000 compounds, 0.15% hits; GST-KDM4C 2-372, H3K9me3 peptide, LANCE TR-FRET; inhibition, % at 12.5 µM; AID 720574, 2013;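 active means mean replicate inhibition above about 25%, with at least 55% of replicates also reaching it, limit read from the data, passing the limit was not always enough; inconclusive means only one of those two conditions met; inactive means neither condition met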
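Compound: one test concentration per compound; Material: GST-GASC-1 enzyme fragment 2-372; Amount: GASC-1 enzyme at 10 nM final in reaction; Also added: H3K9me3 peptide substrate, Fe(II), 2-oxoglutarate; Technique: LANCE TR-FRET; Times: 30 min demethylation and 1 h detection at room temperature.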
IDH1 R132H inh – inhibitors of IDH1 R132H reductase, primary screen, biochemical, plate reader, single point | Isocitrate dehydrogenase [NADP] cytoplasmic (Homo sapiens), O75874 | diaphorase/resazurin fluorescence, 60 min | inhibition, % at 10 µM | 70,000 compounds, 0.18% hits; in the data active means inhibition above about 34%; inconclusive means no clear call, values can overlap the other calls; inactive means below about 11%;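 further: 0% = DMSO and 100% = no enzyme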
Target sequence (O75874 whole entry R132H): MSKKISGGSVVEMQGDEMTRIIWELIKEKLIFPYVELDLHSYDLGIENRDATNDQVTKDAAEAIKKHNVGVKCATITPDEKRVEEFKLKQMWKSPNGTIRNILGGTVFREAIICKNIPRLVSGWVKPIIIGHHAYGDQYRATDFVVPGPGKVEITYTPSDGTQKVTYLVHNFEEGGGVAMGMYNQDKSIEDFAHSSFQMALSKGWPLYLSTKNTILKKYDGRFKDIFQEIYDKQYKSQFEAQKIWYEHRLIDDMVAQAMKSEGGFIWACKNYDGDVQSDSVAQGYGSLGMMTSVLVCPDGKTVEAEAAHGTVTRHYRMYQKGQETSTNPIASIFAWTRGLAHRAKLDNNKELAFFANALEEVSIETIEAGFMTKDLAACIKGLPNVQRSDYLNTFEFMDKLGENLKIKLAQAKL
T cruzi growth-2 – T. cruzi intracellular proliferation inhibitors, confirmation, cell-based, NIH3T3 host, beta-gal parasite, luminescence, cherry-pick; shares compounds with T cruzi growth-1; T. cruzi beta-gal in NIH3T3, GalScreen luminescence, 90 h; inhibition, % at 8.35 µM; 5,600 compounds, 72% hits; AID 651739, 2012;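 active means mean replicate inhibition above about 95% and at least 55% of replicates individually reaching it, limit read from the data; inconclusive means only one of the two criteria is met; inactive means neither criterion is met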
T cruzi growth-3 – inhibitors of intracellular T. cruzi replication, confirmation, NIH3T3 host cells, beta-gal parasites, cherry-pick, set 2 | shares compounds with T cruzi growth-1 | T. cruzi beta-gal in NIH3T3, GalScreen luminescence, 90 h | inhibition, % at 2.09 µM | 5,600 compounds, 21% hits;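 active means mean inhibition above about 95%, with at least 55% of replicates also reaching it, limit read from the data; inconclusive means meets just one of the two conditions; inactive means meets neither condition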;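 further: plate controls were neutral control median for no effect and positive control median for full effect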
3T3 cytotox – cytotoxicity in mouse NIH/3T3 fibroblasts, confirmation, cytotoxicity control for T. cruzi proliferation inhibitor project, cell-based, cherry-pick, single point; shares compounds with T cruzi growth-1; NIH/3T3 viability, CellTiter-Glo ATP luminescence, 90 h; cytotoxicity (signal decrease), % at 8.35 µM; 5,600 compounds, 14% hits; AID 651742, 2012;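 active means mean signal decrease across replicates above about 35% based on untreated-well scatter, with enough replicates individually passing, limit read from the data; inconclusive means no rule stated though some were filed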;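 further: 0% = median of neutral control wells and 100% = median of positive control wells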
3T3 cytotox 2 – NIH/3T3 fibroblast cytotoxicity, confirmation, cytotoxicity control, cell-based, cherry-pick, single point, set 2 | shares compounds with T cruzi growth-1 | inhibition, % at 24.9 µM | 5,600 compounds, 56% hits | NIH/3T3 viability, CellTiter-Glo ATP luminescence, 90 h;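 active means mean loss of cell viability signal at or above a set limit, and enough replicates individually reaching it; inconclusive means meets only the mean limit or only the replicate share; inactive means meets neither condition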;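 further: 0% = median of neutral control wells and 100% = median of positive control wells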
Starred values were filed as active, the others as inactive. In the library only some 5.8% were active in any assay of this set; here they are far more common.

How did COc1ccc(S(=O)(=O)Nc2ccc3c(c2)C(=O)N([C@@H](C)CO)C[C@H](C)[C@@H](CN(C)S(=O)(=O)c2ccc(Cl)cc2)OCCCC[C@@H](C)O3)cc1 do in these assays?
T cruzi growth-1: 99*; Pf Dd2 inh: -75; KDM4C inh: 0; IDH1 R132H inh: 0; T cruzi growth-2: 101*; T cruzi growth-3: 114*; 3T3 cytotox: -2; 3T3 cytotox 2: 35*

Results for S=C(Nc1cccc(Cl)c1)Nc1cc(-c2ccc(Cl)cc2)[nH]n1 ?
IDH1 R132H inh: 4

What do the screens show for `CO[C@H]1CN(C)C(=O)c2cc(NS(=O)(=O)c3cccc(F)c3)ccc2OC[C@H](C)N(Cc2cc(F)ccc2F)C[C@@H]1C`?
T cruzi growth-1: 112*; Pf Dd2 inh: -41; KDM4C inh: -1; IDH1 R132H inh: 0; T cruzi growth-2: 105*; T cruzi growth-3: 92; 3T3 cytotox: -34; 3T3 cytotox 2: -27

Results for C[C@@H]1CCCCO[C@H](CN(C)S(=O)(=O)c2ccc(F)cc2)[C@H](C)CN([C@H](C)CO)C(=O)c2cc(NS(=O)(=O)c3ccc(Cl)cc3)ccc2O1 ?
T cruzi growth-1: 100*; Pf Dd2 inh: -57; KDM4C inh: 2; IDH1 R132H inh: 1; T cruzi growth-2: 103*; T cruzi growth-3: 110*; 3T3 cytotox: -7; 3T3 cytotox 2: -13

How did COCC#Cc1ccc([C@H]2[C@H]3CN(S(=O)(=O)c4ccccc4C)CCCCN3[C@H]2CO)cc1 do in these assays?
T cruzi growth-1: 95; Pf Dd2 inh: -24; KDM4C inh: -2

What do the screens show for `CS(=O)(=O)N(CC(=O)Nc1ccc(Oc2ccccc2)cc1)c1ccc(F)c(Cl)c1`?
IDH1 R132H inh: 0

Results for C[C@H]1CN([C@@H](C)CO)C(=O)c2cccc(NC(=O)Nc3ccc(C(F)(F)F)cc3)c2O[C@@H]1CN(C)Cc1ccc(Cl)c(Cl)c1 ?
T cruzi growth-1: inconclusive; Pf Dd2 inh: -25; KDM4C inh: -1; IDH1 R132H inh: 4; T cruzi growth-2: 98*; T cruzi growth-3: 106*; 3T3 cytotox: 45*; 3T3 cytotox 2: 105*

What do the screens show for `CN(C)c1ccc2c(c1)[C@@H]1C[C@@H](CC(=O)NCc3cc(F)ccc3F)O[C@H](CO)[C@@H]1O2`?
T cruzi growth-1: 36; Pf Dd2 inh: -36; KDM4C inh: 5; IDH1 R132H inh: -3

How did Cc1ccc(S(=O)(=O)Nc2ccc3c(c2)C(=O)N([C@H](C)CO)C[C@@H](C)[C@H](CN(C)S(=O)(=O)c2c(C)noc2C)OCCCC[C@@H](C)O3)cc1 do in these assays?
T cruzi growth-1: inconclusive; Pf Dd2 inh: -47; KDM4C inh: 0; IDH1 R132H inh: -6; T cruzi growth-2: 112*; T cruzi growth-3: 40; 3T3 cytotox: 11; 3T3 cytotox 2: -16

What do the screens show for `CCNC(=O)c1c(NC(=O)c2ccccc2[N+](=O)[O-])sc2c1CCCC2`?
IDH1 R132H inh: 0

Results for C[C@@H]1CCCCO[C@@H](CN(C)C(=O)Nc2ccc(F)cc2)[C@H](C)CN([C@@H](C)CO)C(=O)c2cc(NC(=O)Nc3ccc(C(F)(F)F)cc3)ccc2O1 ?
T cruzi growth-1: 95*; Pf Dd2 inh: 17; KDM4C inh: 0; T cruzi growth-2: 105*; T cruzi growth-3: 104*; 3T3 cytotox: -7; 3T3 cytotox 2: -31

Results for COCC#Cc1cnc2c(c1)C(=O)N([C@@H](C)CO)C[C@@H](C)[C@H](CN(C)C(=O)C1CC1)O2 ?
T cruzi growth-1: 112*; Pf Dd2 inh: 34; KDM4C inh: -1; T cruzi growth-2: 39; T cruzi growth-3: 2; 3T3 cytotox: 24; 3T3 cytotox 2: inconclusive

How did Cc1ccc(S(=O)(=O)N(C)C[C@H]2OCCCC[C@@H](C)Oc3ccc(NS(=O)(=O)c4ccccc4)cc3C(=O)N([C@@H](C)CO)C[C@H]2C)cc1 do in these assays?
T cruzi growth-1: inconclusive; Pf Dd2 inh: -48; KDM4C inh: -2; T cruzi growth-2: 109*; T cruzi growth-3: 74; 3T3 cytotox: -6; 3T3 cytotox 2: -2

What do the screens show for `C[C@H]1CN([C@@H](C)CO)S(=O)(=O)c2ccc(C#CC3CC3)cc2O[C@@H]1CN(C)C(=O)C1CCCCC1`?
T cruzi growth-1: 111*; Pf Dd2 inh: -36; KDM4C inh: 1; T cruzi growth-2: 106*; T cruzi growth-3: 92; 3T3 cytotox: 11; 3T3 cytotox 2: 45*

Results for C[C@@H]1CN([C@H](C)CO)C(=O)c2cc(NC(=O)Nc3cccc4ccccc34)ccc2O[C@@H]1CN(C)Cc1ccc(C(F)(F)F)cc1 ?
T cruzi growth-1: 92*; Pf Dd2 inh: -8; KDM4C inh: 0; IDH1 R132H inh: 2; T cruzi growth-2: 97*; T cruzi growth-3: 88; 3T3 cytotox: 47*; 3T3 cytotox 2: 38*

What do the screens show for `C[C@H](CO)N1C[C@H](C)[C@@H](CN(C)Cc2ccc(-c3ccccc3)cc2)Oc2ccc(NC(=O)C3CCCCC3)cc2C1=O`?
T cruzi growth-1: 41; Pf Dd2 inh: -4; KDM4C inh: -1

Results for C/C=C/c1ccc2c(c1)O[C@H](CN(C)Cc1cccnc1)[C@H](C)CN([C@H](C)CO)S2(=O)=O ?
T cruzi growth-1: 39; Pf Dd2 inh: 9; KDM4C inh: -1; IDH1 R132H inh: 0

What do the screens show for `COc1ccccc1S(=O)(=O)N(C)C[C@H]1Oc2cc(/C=C/c3ccccc3)ccc2S(=O)(=O)N([C@H](C)CO)C[C@@H]1C`?
T cruzi growth-1: 131*; Pf Dd2 inh: -88*; KDM4C inh: 38*; IDH1 R132H inh: 0; T cruzi growth-2: 106*; T cruzi growth-3: 97*; 3T3 cytotox: 18; 3T3 cytotox 2: 25*
